# An excerpt weighted towards active compounds, which were near 2.5% of everything screened.
# Pemphigus Ab inh – inhibitors of pemphigus antibody binding to DSG3, primary screen, biochemical, bead-based, flow cytometry, scFv-GFP; DSG3-coupled beads, scFv-anti-DSG3-GFP binding; stronger effect = lower value; binding (percent of control), % at 10 µM; actives 0.48% (n = 310,000); AID 588358, 2011;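 active means binding more than 3 SD below its plate's average and above zero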;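 further: hits lower antibody fragment binding to DSG3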
# UHRF1 MBD2 ctr – UHRF1 methylated DNA binding inhibitors, primary screen, counter-screen for MBD2 inhibitor project, biochemical, TR-FRET, human UHRF1, single concentration | E3 ubiquitin-protein ligase UHRF1 (Homo sapiens), Q96T88 | UHRF1 binding to methylated oligo | inhibition, % at 4.4 µM | actives 0.75% (n = 370,000) | AID 687016, 2013;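 further: UHRF1 SRA domain binding a hemimethylated CpG hairpin DNA probe; 0% = median of test compound wells and 100% = reference inhibitor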
# DNMT1 block – human DNMT1 methyltransferase inhibitors, primary screen, biochemical, molecular beacon, fluorescence, HinP1I cleavage, uHTS; DNA (cytosine-5)-methyltransferase 1 (Homo sapiens), P26358; inhibition (reported as % activation of signal), % at 10 µM; actives 0.83% (n = 360,000); AID 588458, 2011; in the data active means inhibition above about 50%
# MBD2 inh – inhibitors of MBD2 binding to methylated DNA, primary screen, biochemical, TR-FRET, DNA-binding domain, human; Methyl-CpG-binding domain protein 2 (Homo sapiens), Q9UBB5; actives 0.31% (n = 370,000); MBD2 binding to methylated oligonucleotide; inhibition, % at 4.4 µM; in the data active means inhibition above about 13%
# Target sequence (Q9UBB5 whole entry, looked up, the tested form may be a part): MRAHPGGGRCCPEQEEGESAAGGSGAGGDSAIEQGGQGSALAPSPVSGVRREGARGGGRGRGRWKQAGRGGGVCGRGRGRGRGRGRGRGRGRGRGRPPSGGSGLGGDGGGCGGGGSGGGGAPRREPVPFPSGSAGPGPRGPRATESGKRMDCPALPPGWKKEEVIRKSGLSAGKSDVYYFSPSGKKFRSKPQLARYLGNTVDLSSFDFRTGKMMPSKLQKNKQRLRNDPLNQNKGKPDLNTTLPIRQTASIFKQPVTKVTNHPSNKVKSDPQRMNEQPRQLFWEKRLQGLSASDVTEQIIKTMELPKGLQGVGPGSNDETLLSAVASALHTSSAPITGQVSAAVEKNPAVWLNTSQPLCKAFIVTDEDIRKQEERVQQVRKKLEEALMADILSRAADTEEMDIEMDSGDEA
# SUMO1 PPI mod – modulators of SUMO1 protein-protein interactions, primary screen, biochemical, uHTS; SUMO1 binding to a labelled peptide, TR-FRET, 1 h; Small ubiquitin-related modifier 1 (Homo sapiens), P63165; actives 0.33% (n = 360,000); inhibition, % at 20 µM; in the data active means inhibition above about 37%
# Target sequence (P63165 whole entry, looked up): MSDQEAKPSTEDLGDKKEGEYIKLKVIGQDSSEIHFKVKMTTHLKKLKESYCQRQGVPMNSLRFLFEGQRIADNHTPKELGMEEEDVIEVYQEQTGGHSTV
# HCV NS3 hel inh – inhibitors of HCV NS3 helicase, primary screen, biochemical, Cy5 molecular beacon fluorescence | Hepatitis C virus NS3 helicase | inhibition, % at 10.9 µM | actives 0.56% (n = 290,000) | NS3 helicase DNA unwinding;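 active means inhibition above the mean of all tested compounds plus 3 SD, set per campaign, cut at about 35% in these data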;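 further: 0% = DMSO wells and 100% = thioflavine S control wells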
#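 test system = hepatitis C virus NS3 helicase domain fragment enzyme | reagent = annealed dual-labelled DNA beacon duplex, ATP-started | times = 1 h at 25 °C | detection = Cy5 fluorescence, 0 and 60 min reads | read-out basis = percent inhibition from t60/t0 fluorescence ratio | control set = DMSO and thioflavine S | replication = one well per compound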
# UHRF1 ctr MBD2 – UHRF1 methylated DNA binding inhibitors, counter-screen for MBD2 inhibitor project, biochemical, TR-FRET, human UHRF1; shares compounds with MBD2 inh; UHRF1 binding to methylated oligonucleotide; inhibition, % at 4.4 µM; actives 25% (n = 1,000);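 further: UHRF1 SRA domain binding a labeled hemimethylated CpG hairpin DNA; 0% = vehicle only and 100% = reference inhibitor with vehicle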
# MBD2 DBD conf – inhibitors of MBD2 binding to methylated DNA, confirmation, biochemical, TR-FRET, DNA-binding domain, human. shares compounds with MBD2 inh. TR-FRET MBD2-DBD binding to methylated oligonucleotide. AID 720531, 2013. inhibition, % at 4.4 µM. actives 26% (n = 1,000); in the data active means inhibition above about 14%
# * marks the source's active call; other numbers are inactive results; . = not tested or not shown. Unless noted, no stated cut-off is given here; in the data, active means inhibition above about 21%; inactive means the rest.
SMILES,Pemphigus Ab inh,UHRF1 MBD2 ctr,DNMT1 block,MBD2 inh,SUMO1 PPI mod,HCV NS3 hel inh,UHRF1 ctr MBD2,MBD2 DBD conf
CN(C)/C=C(\C#N)C(=O)N/N=C/c1ccc(F)cc1,106.5,1.9,2.0,-0.6,-4.2,6.0,.,.
CCOC(=O)c1c[nH]c(=S)n(-c2ccccc2)c1=O,101.0,-0.6,14.6,37.1*,6.1,.,1.2,2.9
O=C1CCC(=O)c2ccc3c4c(ccc1c24)CC3,116.0,65.6*,24.7,36.1*,-36.0,.,5.8,1.1
CCN(C(=O)COC(=O)Cn1cnc2c1c(=O)n(C)c(=O)n2C)C1CCS(=O)(=O)C1 (stereo not drawn),106.9,-3.2,1.2,-3.8,-10.9,-1.8,.,.
Cc1c(C(N)=O)cc([N+](=O)[O-])cc1[N+](=O)[O-],91.2,22.5*,-3.8,17.0*,-41.4,.,4.8,2.1
C=CCNC(=O)c1cc2c(=O)n3cccc(C)c3nc2s1,97.1,-3.9,5.2,0.3,-26.6,3.8,.,.
O=C(CSc1nnc2ccc(-c3ccco3)nn12)Nc1ccccc1F,99.7,-0.9,9.7,0.1,5.6,.,.,.
COC(=O)CNc1nc(Cl)nc(Nc2ccc(C)cc2)n1,101.2,1.9,7.5,3.8,1.0,-4.6,.,.
CC(=O)Nc1sc2c(c1-c1nc3ccccc3s1)CCN(C)C2,.,0.8,.,28.4*,.,.,15.4,41.6*
CC(C)(C)n1nnnc1C(c1ccc(C(F)(F)F)cc1)N(Cc1ccc(F)cc1)Cc1ccco1 (stereo not drawn),111.3,4.4,3.2,17.5*,2.3,9.0,8.8,0.6
O=C(CCc1ccccc1)N[C@H]1[C@H](OCc2ccccc2)CCC[C@@]12C(=O)N(Cc1ccccc1)c1ccc(-c3ccsc3)cc12,.,17.1,.,15.3*,.,.,14.7,8.5
COC(=O)c1cc(C(=O)OCC(=O)NC(=O)NCc2ccccc2)cc([N+](=O)[O-])c1,95.1,19.3,0.7,17.4*,-35.1,.,4.1,1.9
Cn1nc(-c2ccccn2)nc2c(=O)n(C)c(=O)nc1-2,99.3,11.0,98.0*,14.4*,33.6,0.8,-11.4,12.6
O=C(NCCc1ccccc1)C(=O)NCC1OCCCN1S(=O)(=O)c1ccc(F)cc1 (stereo not drawn),102.0,-1.3,-1.2,-2.6,3.3,1.9,.,.
CN1CCN(C(=O)c2ccc3c(=O)n(-c4ccc(F)cc4)c(=S)[nH]c3c2)CC1,88.7,-1.2,-0.6,0.5,-0.1,13.8,.,.
CC(C)Cc1cc(CN2CCCC(CO)(Cc3cccc(Cl)c3)C2)[nH]n1 (stereo not drawn),124.6,-2.2,-4.5,5.2,-3.1,-19.1,.,.
CNc1ccccc1,101.2,3.4,-2.4,0.2,-4.6,.,.,.
COC(=O)c1ccc(OCc2cc(=O)n3ccsc3n2)cc1,105.5,-2.8,1.2,13.4*,-0.8,5.4,10.8,5.9
Cc1ccc(Oc2nc(CN3CCOCC3)nc3sc4c(c23)CCC(C)C4)cc1 (stereo not drawn),111.4,-0.9,0.1,13.7*,0.0,-6.5,9.4,3.7
O=C(O)c1ccc2nnn(O)c2c1,97.1,-1.8,0.3,-3.1,-0.2,-10.6,.,.
O=C1CCC([N+](=O)[O-])C(c2ccc3c(c2)OCO3)N1 (stereo not drawn),99.9,-0.9,0.7,-6.1,0.6,-2.1,.,.
COc1ccc(C(Cl)=C(C=O)c2ccc(OC)c(OC)c2)cc1OC,.,0.6,-2.5,-3.1,-1.9,.,.,.
COC(=O)Cc1nnn2c1[C@H](C)[C@H](c1cccc(OC)c1OC)OCC2,.,26.3*,.,16.0*,.,.,6.2,2.8
COc1ccc(C=O)c(OCc2cn(CC(=O)c3ccc(O)cc3)nn2)c1,111.5,23.5*,47.3,13.8*,4.8,.,12.2,8.0
Cc1cc(S(=O)(=O)NCC(c2ccccc2)c2ccccc2)ccc1-n1cnnn1,104.0,17.5,7.0,14.2*,4.2,-10.3,2.6,4.4
SMILES,Pemphigus Ab inh,UHRF1 MBD2 ctr,DNMT1 block,MBD2 inh,SUMO1 PPI mod,HCV NS3 hel inh,UHRF1 ctr MBD2,MBD2 DBD conf
Cc1ccc(-c2ccccc2)n1-c1ccc(C(=O)O)cc1,87.8,1.4,3.6,3.3,-1.7,32.7,.,.
N=c1oc2cc(O)ccc2cc1C(=O)Nc1ccc(Cl)cc1,98.7,3.4,2.4,14.2*,-13.5,14.6,6.7,3.7
O=C(CN1C(=O)NC2(CCCC2)C1=O)Nc1ccc(OC(F)(F)F)cc1,96.2,-1.1,-0.7,-4.1,4.8,-3.6,.,.
Clc1ccc(-c2nc(CSc3ccccn3)cs2)cc1,103.3,-0.3,-3.8,-5.4,-3.1,.,.,.
CCN(Cc1nc(-c2ccccc2)no1)C(=O)c1ccoc1C,106.8,5.4,-0.1,0.9,-2.6,-2.3,.,.
CCCc1ccc(C(=O)NNC(=O)c2ccc(Br)cc2)cc1,109.8,1.9,33.2,14.6*,-1.9,-6.0,7.9,9.9
C=CCn1c(COc2ccccc2)nnc1SCC(=O)O,118.2,-1.9,0.1,-2.5,-1.1,6.5,.,.
CCOC(=O)C1=NN(C(C)=O)C2(CC(=O)N(c3cccc(C)c3)C2=O)C1 (stereo not drawn),108.3,-0.2,1.5,18.9*,-3.6,4.5,7.4,4.5
CC(C)(C)NC(=O)CN(C(=O)c1ccc(CN2CCOCC2)o1)c1ccc2c(c1)OCCO2,94.7,5.8,-1.9,0.8,2.4,-2.4,.,.
COc1ccc(CNC(=O)C2CCCN(S(=O)(=O)c3ccccc3)C2)cc1 (stereo not drawn),103.3,-1.1,0.8,-5.7,3.8,3.2,.,.
O=C(Nc1nnc(CCN2CCCCC2)s1)c1ccccc1Cl,112.9,24.9*,5.7,16.1*,7.9,-26.4,6.8,2.5

# Screens: PubChem, several laboratories
